Results: the EternaBench riboswitch data

Tested on: MS2 coat protein
Assay: apparent Kd, MS2 coat protein; higher = weaker binding; RNA-MaP array; FMN 200 µM where present
Outline: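 Apparent Kd: the median of filtered binding-curve fits from single clusters. Designs were transcribed on Illumina sequencing-chip clusters by stalled E. coli RNA polymerase and titrated with SNAP-549-labelled MS2 coat protein from 0.7 or 1.5 nM, doubling to 3 µM, in 100 mM Tris-HCl pH 7.5, 80 mM KCl, 4 mM MgCl2, BSA, DTT, yeast tRNA and Tween-20. Each series ran without and then with constant ligand, and green signal was normalised to red-channel RNA signal and control-cluster median Fmax.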

[1] = designed as: OFF switch for flavin mononucleotide, no ligand
[2] = ligand present: flavin mononucleotide, designed as: OFF switch for flavin mononucleotide
[3] = designed as: ON switch for flavin mononucleotide, no ligand
[4] = ligand present: flavin mononucleotide, designed as: ON switch for flavin mononucleotide

Sequence	apparent Kd [1]	apparent Kd [2]	apparent Kd [3]	apparent Kd [4]
GUACUGUAGUGAGGAUAUACGAGAACGAUAGUUCGGCGAUCCAUUUAUACAUGAGGAUCACCCAUGUAGAAGGCACUUCAGUAC	6.26 nM	72.5 nM	–	–
UGGUAACAUGAGGAUCACCCAUGUCAGGAUAUCAGUAAGAAUAGAUUAGAUUAGAAUAUGAGAAGGGACUAUAU	37.3 nM	31.6 nM	–	–
GUCAGCUCGUGAGGAUAUACAACACUGCCUCGGCAGUGUAUUAAGAUCACAUGAGGAUCACCCAUGUAGAAGGCACGAGCUGAU	13.4 nM	214 nM	–	–
CGCAAUAUACAGAAGGAGUUAUUUAGAGGAUUACUAGGAUAUGUUCACAUGAGGAUCACCCAUGUCAUAUGGAGUUUUAUUGCG	9.43 nM	8.27 nM	–	–
AAGGCGUCAGGAUAUCCAAUAUAUGACAUGAGGAUCACCCAUGUUUCCACUCGUACCUCCGGAGAAGGGACGAAUA	29.1 nM	27.5 nM	–	–
CCUCGACAUGAGGAUCACCCAUGUCAGGAUAUUGUGUAUCGGGUUUUUUACGGAAAGGCGAGAAGGGAUGUGUG	18.4 nM	16.9 nM	–	–
CUGAUGUGAGGAUAUCGGACUACGGCCAGGCCGCUAGCAUACGAGAAGGCACAUGAGGAUCACCCAUGUGAGAA	13.3 nM	42.7 nM	–	–
CCCGCGAUGUCAGGAUAUAGUCGGAGGUGCAGACUAGAAGGGACAUGAGGAUCACCCAUGUGCGUGAAAAUUUAAAACCUAAAU	39.3 nM	119 nM	–	–
GUGUACAUAUCAGGAUAUCAUCGAGUGGAUUAACACAGUGAUUACAUGAGGAUCACCCAUGUGCUUGAGAAGGGAUUACAAUGU	19.3 nM	16.4 nM	–	–
GGGUACAUCGGAGGAUAUCUUGUAAAUACAUGAGGAUCACCCAUGUCGAUGGAGACAUCGGAGAUUGAGAAGGCCGAUGUACCG	–	–	8.03 nM	5.36 nM
UAAUAAUAAUAAUAGCAGUUACAUGAGGAUCACCCAUGUAUAUAGGAUAUCGUCAGGAAUACUGACGAGAAGGAUAUACUCUGC	21.9 nM	26.2 nM	–	–
UAACAGCAAGGAUAUACGGGCUGUGCUUUUCAUUUCUUACAACAUGAGGAUCACCCAUGUAGAAGGUGCAACAU	32.5 nM	76.9 nM	–	–
CAUGUUUGGCUGGUCGAGAAACACAUGAGGAUCACCCAUGUCAGAAGGCGACGUCAGCAAACCGUCGAGGAUAUGACAUCAAAA	5.65 nM	30.2 nM	–	–
CCGCAUGCUGUCAGGAUAUCGUAGAUAAUAAUAUGCGAGAAGGGACAUGAGGAUCACCCAUGUAAGAGGCGGCC	28.9 nM	37.7 nM	–	–
AAAGAGGCGGAUCGCAACUACCAGCAGGAUAUGGGUGUUUUUACAUGAGGAUCACCCAUGUACAUCUAGAAGGGUUGGGUGUCC	–	–	576 nM	76.6 nM
CAUUAAUUCAUUAUAUUAAUUUUACAGGAUAUGUAACAUGAGGAUCACCCAUGUAUUCAAGGUUAACAGAAGGGUAUAUCUAGU	18.2 nM	14 nM	–	–
GUCUUACAUGAGGAUCACCCAUGUGAGGAUAUCCGCGGCGCCGGGUUUCCGGCGCCGCGGAGAAGGCGCGUGUU	19.2 nM	22.3 nM	–	–
UCGAGCAGGGAAUGGUCGCUGAAGUAGGAUAUCCGCGUGGCCGUCCACAUGAGGAUCACCCAUGUGGAGAAGGGCUACAGCGAA	6.07 nM	6.58 nM	–	–
AUCAGCUCGUCAGGAUAUACGUCACUGCGUCAGCAGUGUGAUAAGAUCACAUGAGGAUCACCCAUGUAGAAGGGACGAGCUGAU	8.48 nM	72.3 nM	–	–
AGUAACUCAGAUCUUUUGAACAUGAGGAUCACCCAUGUAUUGAGAAGGAGCUGGAAGAGAGACAGCUAGGAUAUCAGAGUUGCG	5.96 nM	7.19 nM	–	–
AAAACAUGAGGAUCACCCAUGUAAAGAUCGGUUAAUAGAGGUGAGGAUAUACGAAGUUAAAGCUGGUAGAAGGCACUGGGUACA	–	–	78.5 nM	51.3 nM
AACAUACUAUACAUGAGGAUCACCCAUGUUUGGGCACUGUACAGAAGGCACGGGCAAAUGCGAGGUGAGGAUAUGUAGUUAGUG	–	–	64.8 nM	18.8 nM
AGACGGAGCUGAGGAUAUAACAUGAGGAUCACCCAUGUAAGUCUCCAGGAAACUGGAGACAAUAGUUAGAAGGCAGCUCCGUCA	13.6 nM	22.3 nM	–	–
AUUAUUUAGUAGAAGGACGACUAUUAAUAUUUCGUAGGAUAUACUAUUUACAUGAGGAUCACCCAUGUUUAAAUGGAACAAUGU	11.2 nM	14 nM	–	–
CUGGUUGUCGAGGAUAUGCACCAGCUCACUGACGCAGAAGGCGACACAUGAGGAUCACCCAUGUCAGUUCGCGU	16.9 nM	18.9 nM	–	–
GUGAUAUUGUAAGGAUAUACUCUGUGAUGAAGAGUAGAAGGUACUUACAUGAGGAUCACCCAUGUUUAACGAGAUACUAAUCGU	–	–	198 nM	76.9 nM
CAGUACUGAGGAUAUACAUGAGGAUCACCCAUGUGUUCCUUGUAGGAUAUGCGCAAAAGUAGAAGGCAGAAGGAGAUGUGCCUA	6.59 nM	6.3 nM	–	–
UUCAACGAUGAAGGAUAUCUAUAAACAUGAGGACAUGAGGAUCACCCAUGUUGAUCACCCAUGUAGGAGAAGGUCAACAUGAGG	–	–	220 nM	68.2 nM

Sequence	apparent Kd [1]	apparent Kd [2]	apparent Kd [3]	apparent Kd [4]
AAUUCACAUGAGGAUCACCCAUGUAUUGCGAGCGCGAUUACGUAGGAUAUCCAUCAAAACAGAUAGGAGAAGGGCGUACUAUCU	–	–	253 nM	185 nM
CUUCCAGUUGCAGGAUAUCGAGAGGAGAGAUUACGAGAAGGGCAACAUGAGGAUCACCCAUGUAUGUGCUUGGGACAACCUAUC	16.8 nM	107 nM	–	–
CGGCGCUGUCGAGAGGAUAUGCGGUGAUGGACAUGAGGAUCACCCAUGUUAGCGAUAGCAUCACGGUAGAAGGCUCUACGGCCUG	–	–	112 nM	15.6 nM
CGCUCAAGAGAGAAGGAUAGAAUCAGAAGGCGUAACAUGAGGAUCACCCAUGUAAAGUAGUGUAACGAGGAUAUGAAAUGAGCG	11.8 nM	13.1 nM	–	–
ACAGUUCUGCAAGGAUAUCGUUCUAGUUUAGUACGAGAAGGUGCUUUAGUUUUUUCUUUGUGUUGACAUGAGGAUCACCCAUGU	23.4 nM	15.2 nM	–	–
GUCAGCUCGUGAGGAUAUACAACACUGCUUCAGCAGUGUAUUAAGAUCACAUGAGGAUCACCCAUGUAGAAGGCACGAGCUGAU	13.8 nM	242 nM	–	–
GGGACUCUAAAUGGGCUGUCGACAUAGGAUAUGAUGUGCGACAUGAGGAUCACCCAUGUAACGAAUUAGAAGGGUGUAGGCAUG	–	–	574 nM	173 nM
UCUUAACAUGAGGAUCACCCAUGUGAGGAUAUGAUGCAGCAGUGGUCUACGCUGUGCAUCAGAAGGUACAUGGG	23 nM	20.1 nM	–	–
GUCAGAUCGUGAGGAUAUACAACACUGCUUCGGCAGUGUAUUAAGAUCACAUGAGGAUCACCCAUGUAGAAGGCACGAGCUGAU	13.3 nM	236 nM	–	–
AAUAUGUUGCAGAAGGUUAUUUUUAUAACGAUCCAUGUGACAUGAGGAUCACCCAUGUAAUUGAUGAAGGAUAUGCAAUAUAUU	6.72 nM	6.45 nM	–	–
CGUCAUCAAGUGAGGAUAUCGUCAAAUCAAUCAGGCGAGAAGGCACAUGAGGAUCACCCAUGUCGACUCAUCAC	15.4 nM	22.2 nM	–	–
AAGUCGACGGUGAGGAUAUUAGUUGAACGACAGAUUAAGAAGGUACAUGAGGAUCACCCAUGUGGGUAGUGUUG	96 nM	98.6 nM	–	–
AAGAAACAUGAGGAUCACCCAUGUCACCUCACACGAGGAUAUCUGAAUCGAUUAGAUUACGGAGAAGGCGUGAUAA	–	–	27.5 nM	20.6 nM
UGUGCUGAAGGAUAUGCGUAAGCUCGGUGACGAGCAGAUCUACAUGAGGAUCACCCAUGUAGAAGGUCAGUACU	16 nM	18.4 nM	–	–
AGACUGCGUAGAAUUAGCAGCUGACAGGAUAUGACAUGAGGAUCACCCAUGUGAAAUAAGAAGGGUCAGAAGGGUCACGACACA	11.7 nM	9.98 nM	–	–
AAGGAGUUAGGAUAUGCUGCUCGUCACUUGCGUGAUGAGUAGCAGAAGGAACAUGAGGAUCACCCAUGUAAAGA	30.2 nM	24.2 nM	–	–
GUCUUUUUACAGAAGGUGUUUUACAUGAGGAUCACCCAUGUUUAUAUGUUUAAAUUUGAUAUUUACAAGGAUAUGUACUAAUCU	–	–	25.3 nM	17.4 nM
UUGGACGUCGUAGGAUUUGUAGGAUAUUCCUACAUGAGGAUCACCCAUGUUGACAUGGAAGAAGGACAGAAGGACGAUGUCCAU	–	–	87.3 nM	5.51 nM
CCACUGAUACCUUGGCCGCUACAUGAGGAUCACCCAUGUCGUGAGGAUAUCCCACCAUACUGUUAGGAGAAGGCGCGUAUGGGC	11 nM	17.2 nM	–	–
UGGUACUAGCGAGGAUAUGGGAAGAUACAUGAGGAUCACCCAUGUUUAAGAAUGCCGAGAGGCAACUAGAAGGCCCUAGUACCU	–	–	456 nM	69.4 nM
UGUCGGAGCAGAGGAUAUUACAUGAGGAUCACCCAUGUAUGAACCAAUAGCUGGAAACAGCAAUGUAAGAAGGCUGCUCAGACA	11.9 nM	137 nM	–	–
UAUAUGUCAGGAUAUCGAUUGGAAUGGAAUUUAGUUCUGGUUGAGAAGGGACAUGAGGAUCACCCAUGUUUUUC	35.5 nM	213 nM	–	–
CGAUAAAGCUGAGGAUAUGAGAAUAGAAAGAAAUCAGAAGGCAGACAUGAGGAUCACCCAUGUGAGUUCUCGAGAUUAGAUAUU	25.2 nM	60.6 nM	–	–
UGAUCUUUUGUUAGGAUAUGCUGUUUUUUUUUUCAGCAGAAGGGACAUGAGGAUCACCCAUGUUUUGUCAUAAA	12.4 nM	24.9 nM	–	–
GUAGCAUACCGAGGAUAUUCAUAUAAUAAAUAAACAUGAGGAUCACCCAUGUGGCGAAAGCCAAGGGAGAAGGCGGAAUGCUAC	–	–	315 nM	26.4 nM
UUUGUUUAUGCAGGAUAUUGACUUUUAUUUCUACAAGAAGGGCAUUACAUGAGGAUCACCCAUGUCUACAUGUAUUUAACUAGU	67.8 nM	49.1 nM	–	–
AUCAGCUCGUCAGGAUAUAUAUCACUGCUUCGGCAGUGUAUUAAGAUCACAUGAGGAUCACCCAUGUAGAAGGGACGAGCUGAU	16.8 nM	20.2 nM	–	–
